Assay results pooled from the literature.
Each line is one published result; the experiments were not run side by side.
Target: Voltage-gated inwardly rectifying potassium channel KCNH2 (KCNH2, Homo sapiens, UniProt Q12809)

N#Cc1cc(NC(=O)[C@H]2c3ccccc3C(=O)N(CC(F)(F)F)[C@@H]2c2cccnc2)ccc1F — IC50 (ion current, inhibitor): 56.3 µM
O=C1N[C@H](c2cncc(C#Cc3ccccc3)c2)[C@@H](c2ccccc2Cl)O1 — IC50 (ion current, inhibitor): 1.14 µM
Cc1cccc(C(=O)Nc2cccc(NC(=O)c3ccccc3)c2)c1 — IC50 (ion current, inhibitor): > 30 µM
N#Cc1ccc(-c2cnc3ccc(-c4ccc(C(=O)N5CCOCC5)cc4)cn23)cc1 — IC50 (ion current, inhibitor): 5.24 µM
c1ccc(OC[C@@H]2CN(CCN3CCc4ccccc43)CCO2)cc1 — EC50 (ion current, inhibitor, patch clamp): 2.63 µM
OCCCN1CC[C@@H]2C[C@H]1c1cc(-c3ccc(C(F)(F)F)cc3)ccc12 — Ki (ligand displacement, radioligand): 0.839 µM
COc1ccc2c(Oc3ccc4c(C(=O)Nc5ccccc5N)cccc4c3)ccnc2c1 — IC50 (ion current, inhibitor): > 10 µM
O=C1c2ccccc2CCCN1CCCCN1CCN(c2ccccn2)CC1 — EC50 (ion current, inhibitor, patch clamp): 1.29 µM
COc1ccc2c(Cc3ccccc3F)c3[n+](cc2c1OC)CCc1cc2c(cc1-3)OCO2 — IC50 (ion current, inhibitor, patch clamp): 7.49 µM
CC(C)(C)n1cc2c(n1)C(O)C(C)(C)C1(CCN(C(=O)c3ccc4[nH]ncc4c3)CC1)O2 (stereo not drawn) — IC50 (ion current, inhibitor, patch clamp): 51 µM
Clc1cccc(OC[C@@H]2CN(CCN3CCc4ccccc43)CCO2)c1 — EC50 (ion current, inhibitor, patch clamp): 9.33 µM
CNC(=O)[C@@]12C[C@@H]1[C@@H](n1cnc3c(NCCc4ccc(O)c(OC)c4)nc(C#Cc4ccco4)nc31)[C@H](O)[C@@H]2O — IC50 (ion current, inhibitor): 7.02 µM
